Key:
Rattus norvegicus [1] = assay: Antiinflammatory activity in Wistar rat assessed as inhibition of carrageenan-induced paw edema at equimolar ip dose relative […] diclofenac sodium administered 1 hr before carrageenan challenge measured after 3 hrs relative to control; assay type: functional
Outline: (§1)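 Wistar rats (100–120 g), 5 per group, were dosed ip either at equimolar […] or at three graded doses to derive ED50. Vehicle-only rats served as controls. After 1 h, 0.05 mL 1% carrageenin in saline (made 24 h earlier) was injected subplantar into the right hind paw and saline into the left. At 3 h, rats were killed and both paws cut and weighed. Right-over-left % weight increase gave % oedema reduction versus control.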

Rattus norvegicus [2] = assay: Antiinflammatory activity in Wistar rat assessed as inhibition of carrageenan-induced paw edema at 45 mg/kg, ip administered 1 hr before carrageenan challenge measured after 3 hrs relative to control; assay type: functional; conditions: route intraperitoneal; outline: as §1
Rattus norvegicus [3] = assay: Antiinflammatory activity in Wistar rat assessed as inhibition of carrageenan-induced paw edema at 30 mg/kg, ip administered 1 hr before carrageenan challenge measured after 3 hrs relative to control; assay type: functional; conditions: route intraperitoneal; outline: as §1
Rattus norvegicus [4] = assay: Antiinflammatory activity in ip dosed Wistar rat assessed as inhibition of carrageenan-induced paw edema administered 1 hr before carrageenan challenge measured after 3 hrs relative to control; assay type: functional; outline: as §1
[5] = Therapeutic index, ED50 for antiinflammatory activity to LD50 for acute toxicity in Wistar rat; conditions: read-out: TI
Rattus norvegicus [6] = assay: Gastrointestinal toxicity in Wistar rat assessed as length of elongated ulcer at equimolar po dose relative […] diclofenac sodium qd for 5 days measured after 10 hrs last post dose; assay type: organism-based; conditions: in vivo
Outline: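 Rats, 5 per group, were given oral equimolar doses ([…]) daily for 5 days. They were killed by ether overdose 10 h after the last dose. Stomachs were rinsed with saline, opened along the greater curvature and examined under a ×10 hand lens. Ulcer number and summed ulcer length were recorded per animal, and the mean was taken as ulcer index.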

Rattus norvegicus [7] = assay: Antiinflammatory activity in Wistar rat assessed as inhibition of carrageenan-induced paw edema at 75 mg/kg, ip administered 1 hr before carrageenan challenge measured after 3 hrs relative to control; assay type: functional; conditions: route intraperitoneal; outline: as §1
Mus musculus [8] = assay: Analgesic activity in Swiss albino mouse assessed as inhibition of acetic acid-induced writhing at 45 mg/kg, po administered 2 hrs before acetic acid challenge measured after 20 mins relative to control; assay type: functional
Outline: (§2)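 Swiss albino mice of either sex (20–25 g), in groups of 6, were housed at 22 ± 2 °C on a 12 h light/dark cycle. Drug was given orally and vehicle alone to negative controls. After 2 h, 0.2 mL 3% acetic acid was injected ip. Writhes were counted over 20 min, and % reduction in writhe number versus the control group was calculated.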

[9] = Acute toxicity in ip dosed Wistar rat assessed as mortality after 24 hrs; assay type: organism-based; conditions: in vivo
Mus musculus [10] = assay: Analgesic activity in Swiss albino mouse assessed as inhibition of acetic acid-induced writhing at 100 mg/kg, po administered 2 hrs before acetic acid challenge measured after 20 mins relative to control; assay type: functional; outline: as §2
Mus musculus [11] = assay: Analgesic activity in Swiss albino mouse assessed as inhibition of acetic acid-induced writhing at 37 mg/kg, po administered 2 hrs before acetic acid challenge measured after 20 mins relative to control; assay type: functional; outline: as §2
Rattus norvegicus [12] = assay: Antiinflammatory activity in Wistar rat assessed as inhibition of carrageenan-induced paw edema at 37 mg/kg, ip administered 1 hr before carrageenan challenge measured after 3 hrs relative to control; assay type: functional; conditions: route intraperitoneal; outline: as §1
Rattus norvegicus [13] = assay: Antiinflammatory activity in Wistar rat assessed as inhibition of carrageenan-induced paw edema at […], ip administered 1 hr before carrageenan challenge measured after 3 hrs relative to control; assay type: functional; outline: as §1
Rattus norvegicus [14] = assay: Antiinflammatory activity in Wistar rat assessed as inhibition of carrageenan-induced paw edema at 50 mg/kg, ip administered 1 hr before carrageenan challenge measured after 3 hrs relative to control; assay type: functional; conditions: route intraperitoneal; outline: as §1
Mus musculus [15] = assay: Analgesic activity in Swiss albino mouse assessed as inhibition of acetic acid-induced writhing at 50 mg/kg, po administered 2 hrs before acetic acid challenge measured after 20 mins relative to control; assay type: functional; outline: as §2

Compound	inhibition (INH) (Rattus norvegicus [1])	further results
COc1ccc(/C=C/C(C)=N/OCC(=O)Nc2ccc(OC)cc2)cc1	37.25%	–
CC(/C=C/c1ccc(Cl)cc1)=N\OC(C)C(=O)O (centres undefined)	66.7%	inhibition in vivo at 45 mg/kg (Rattus norvegicus [2]): 66.7%; inhibition in vivo at 30 mg/kg (Rattus norvegicus [3]): 45.1%; ED50 (Rattus norvegicus [4]): 29.9 mg/kg; selectivity ratio [5]: 24.9; Activity (Rattus norvegicus [6]): 8.1 mm; inhibition in vivo at 75 mg/kg (Rattus norvegicus [7]): 75.2%; inhibition in vivo at 45 mg/kg (Mus musculus [8]): 20.3%; LD50 at 24 h [9]: 745 mg/kg; inhibition in vivo at 100 mg/kg (Mus musculus [10]): 39.1%
CCOC(=O)CO/N=C(C)/C=C/c1ccc(Cl)cc1	26.23%	–
CC(/C=C/c1ccc(Cl)cc1)=N\OCC(=O)Nc1ccc(Cl)cc1	40.89%	–
COc1ccc(/C=C/C(C)=N/OCC(=O)NC(C)C)cc1	41.68%	–
CC(/C=C/c1ccc(Cl)cc1)=N\OCC(=O)NN	21.76%	–
COc1ccc(NC(=O)CO/N=C(C)/C=C/c2ccc(Cl)cc2)cc1	48.16%	–
CC(/C=C/c1ccc(Cl)cc1)=N\OC(C)C(N)=O (centres undefined)	57.54%	–
CC(/C=C/c1ccc(Cl)cc1)=N\OCC(=O)Nc1ccccc1	29.45%	–
CC(/C=C/c1ccccc1)=N\OC(C)C(=O)O (centres undefined)	40.85%	–
CC(/C=C/c1ccccc1)=N\OC(C)C(N)=O (centres undefined)	63.23%	inhibition in vivo at 37 mg/kg (Mus musculus [11]): 53.6%; inhibition in vivo at 30 mg/kg (Rattus norvegicus [3]): 37.7%; ED50 (Rattus norvegicus [4]): 34.3 mg/kg; selectivity ratio [5]: 20.1; Activity (Rattus norvegicus [6]): 0.3 mm; inhibition in vivo at 75 mg/kg (Rattus norvegicus [7]): 69.1%; inhibition in vivo at 37 mg/kg (Rattus norvegicus [12]): 63.2%; LD50 at 24 h [9]: 745 mg/kg; inhibition in vivo at 100 mg/kg (Mus musculus [10]): 82.5%
COc1ccc(NC(=O)CO/N=C(C)/C=C/c2ccccc2)cc1	49.64%	–
CC(/C=C/c1ccccc1)=N\OCC(=O)Nc1ccc(Cl)cc1	28.66%	–
CCOC(=O)C(C)O/N=C(C)/C=C/c1ccccc1 (centres undefined)	33.2%	–
COc1ccc(/C=C/C(C)=N/OCC(=O)NN)cc1	24.44%	–
CC(/C=C/c1ccccc1)=N\OCC(=O)NN	29.01%	–
COc1ccc(/C=C/C(C)=N/OC(C)C(=O)NN)cc1 (centres undefined)	38.76%	–
CC(/C=C/c1ccccc1)=N\OCC(N)=O	49.71%	–
COc1ccc(/C=C/C(C)=N/OC(C)C(=O)NC(C)C)cc1 (centres undefined)	27.53%	–
CC(/C=C/c1ccc(Cl)cc1)=N\OCC(N)=O	50.77%	–

Compound	inhibition (INH) (Rattus norvegicus [1])	further results
CC(/C=C/c1ccccc1)=N\OC(C)C(=O)NN (centres undefined)	56.27%	–
COc1ccc(/C=C/C(C)=N/OCC(N)=O)cc1	38.21%	–
COc1ccc(/C=C/C(C)=N/OC(C)C(=O)O)cc1 (centres undefined)	45.38%	–
O=C([O-])Cc1ccccc1Nc1c(Cl)cccc1Cl.[Na+] [DICLOFENAC SODIUM]	–	inhibition in vivo at 30 mg/kg (Rattus norvegicus [3]): 46%; ED50 (Rattus norvegicus [4]): 30.6 mg/kg; inhibition (INH) (Rattus norvegicus [13]): 72.13%; Activity (Rattus norvegicus [6]): 7.9 mm; inhibition in vivo at 75 mg/kg (Rattus norvegicus [7]): 80.2%; inhibition in vivo at 50 mg/kg (Rattus norvegicus [14]): 72.1%; inhibition in vivo at 50 mg/kg (Mus musculus [15]): 71.1%
CC(/C=C/c1ccccc1)=N\OCC(=O)NC(C)C	30.93%	–
CC(/C=C/c1ccc(Cl)cc1)=N\OCC(=O)NC(C)C	28.49%	–
CC(/C=C/c1ccccc1)=N\OCC(=O)Nc1ccccc1	35.43%	–
COc1ccc(/C=C/C(C)=N/OC(C)C(N)=O)cc1 (centres undefined)	58.53%	–
COc1ccc(/C=C/C(C)=N/OCC(=O)Nc2ccc(Cl)cc2)cc1	43.32%	–
CC(/C=C/c1ccccc1)=N\OCC(=O)O	45.62%	–
COc1ccc(/C=C/C(C)=N/OCC(=O)Nc2ccccc2)cc1	42.91%	–
CC(/C=C/c1ccc(Cl)cc1)=N\OCC(=O)O	50.57%	–
CCOC(=O)CO/N=C(C)/C=C/c1ccccc1	29.76%	–
COc1ccc(/C=C/C(C)=N/OCC(=O)O)cc1	7.35%	–
CCOC(=O)C(C)O/N=C(C)/C=C/c1ccc(Cl)cc1 (centres undefined)	44.52%	–
CC(/C=C/c1ccc(Cl)cc1)=N\OC(C)C(=O)NC(C)C (centres undefined)	42.84%	–
CCOC(=O)C(C)O/N=C(C)/C=C/c1ccc(OC)cc1 (centres undefined)	21.66%	–
CCOC(=O)CO/N=C(C)/C=C/c1ccc(OC)cc1	22.14%	–
CC(/C=C/c1ccccc1)=N\OC(C)C(=O)NC(C)C (centres undefined)	37.38%	–
CC(/C=C/c1ccc(Cl)cc1)=N\OC(C)C(=O)NN (centres undefined)	43.49%	–

Source: ChEMBL document CHEMBL1157028, “Synthesis and anti-inflammatory activity of novel (substituted)benzylidene acetone oxime ether derivatives: molecular modeling study” (Eur J Med Chem, 2010)
